Read-outs that look alike come from different tables or passages of the source.
Columns and labels:
SK-MEL-28 cells [1] = assay: Dark cytotoxicity and photocytotoxicity in normoxia, resazurin cell viability; assay type: cell-based, human
Summary of the method: (§1)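 Cells adhered 3–5 h at 37°C, then were dosed at 1 nM to 300 μM. After a 13–22 h DLI, light plates received 100 J cm−2 of broadband visible (400–700 nm, 21 mW cm−2), green (523 nm) or red (633 nm, ±2.5 nm, 18 mW cm−2) light. Dark plates stayed incubated. Viability was read by resazurin after 24 h at 37°C. EC50 came from sigmoidal fits; PI = dark EC50/light EC50.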

A549 cells = assay: as above; assay type: cell-based, human
Summary of the method: as §1

SK-MEL-28 cells [2] = assay: Dark cytotoxicity and photocytotoxicity in hypoxia; assay type: cell-based, human; conditions: hypoxia 1% O2, regardless of light treatment
Summary of the method: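 Cells were moved to a 1% O2 chamber for 2–3 h after adhesion, then dosed (1 nM to 300 μM). After an 18 h DLI, dissolved O2 was checked by optical probe. Light plates were sealed with low-permeability film and illuminated outside the chamber (~1.5 h). All plates were then held in normoxia (37°C, 5% CO2) for 20–23 h before resazurin read-out. EC50 came from sigmoidal fits; PI = dark/light ratio. Each run was done in triplicate.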

[3] = Lipophilicity by shake-flask method; assay type: physicochemical; conditions: chloride salts, 1-octanol / 10 mM phosphate buffer pH 7.4
[4] = any light condition (visible, 523 nm, 633 nm; 100 J cm−2), normoxia
[5] = read-out: dark EC50, no light, normoxia

Substance | photocytotoxic activity (SK-MEL-28 cells [1]; [4]) | EC50 (SK-MEL-28 cells [1]; [5]) [µM] | photocytotoxic activity (A549 cells; [4]) | EC50 (A549 cells; [5]) [µM] | photocytotoxic effect (SK-MEL-28 cells [2]) | drop in activity with green light versus visible light (SK-MEL-28 cells [1]; 523 nm vs visible, normoxia) [fold] | PI (dark EC50 / green EC50) (SK-MEL-28 cells [1]; 523 nm, 100 J cm−2, normoxia, representative replicate (repeat 0)) | EC50 (SK-MEL-28 cells [1]; read-out: green EC50, 523 nm, 100 J cm−2, normoxia, representative replicate (repeat 0)) [µM] | enhancement in visible photocytotoxicity relative to Ru-1T (SK-MEL-28 cells [1]; visible light, normoxia) [fold] | EC50 (A549 cells; read-out: visible EC50, visible light 400–700 nm, 100 J cm−2, normoxia) [µM] | PI (dark EC50 / visible EC50) (A549 cells; visible light 400–700 nm, 100 J cm−2, normoxia) | log Do/w [3]
rac-[Ru(4,4′-btfmb)3](Cl)2 [[Ru(4,4′-btfmb)3]^2+, reference compound] | inactive | > 300 | inactive | > 300 | no photocytotoxic effect |  |  |  |  |  |  | 
rac-[Ru(4,4′-btfmb)2(IP-2T)](Cl)2 [Ru-2T] |  |  |  |  |  | 3 | 91 | 1.9 | 36 | 1.37 | 127 | positive
